According to ChEMBL document CHEMBL3414521, “Discovery of the 2-phenyl-4,5,6,7-Tetrahydro-1H-indole as a novel anti-hepatitis C virus targeting scaffold” (Eur J Med Chem, 2015):
Active and inactive are the calls of the source. The calls are words filed in the database; no cut-off is given here.

Experiments:
[1] = system: Hepatitis C virus; assay: Antiviral activity against HCV genotype 2a infected in HuH7.5-FGR-JC1_Rluc2A cells at 50 uM by […] luciferase reporter gene assay; type: functional, Hepacivirus hominis; settings: for inhibition: Hepacivirus hominis
[2] = system: Hepatitis C virus; assay: Antiviral activity against HCV genotype 1b infected in HuH7/Rep-Feo1b cells at 50 uM by firefly luciferase reporter gene assay; type: functional; settings: for inhibition: Hepacivirus hominis; for inhibition at 50 µM: Huh-7
In short: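 Replicon reporter cells (gt 1b in Huh7/Rep-Feo1b, firefly luciferase; gt 2a in Huh7.5-FGR-JC1-Rluc2A, Renilla luciferase) kept in DMEM with 10% FCS and 0.5 mg/mL G418, 37 °C, 5% CO2. About 1×10^4 cells per well were treated at 50 μM for 48 h in 1.0% DMSO. Luciferase signal was read relative to DMSO-treated cells as % inhibition.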

[3] = Cytotoxicity against human Huh7.5 cells after 48 hrs by MTS assay; type: cell-based; settings: huh-7, 48 h
In short: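 Parental Huh7.5 cells grown in DMEM with 10% FCS without G418, 37 °C, 5% CO2; treated at 6–8 doses for 48 h. Viability by MTS bioreduction to formazan; CC50 as concentration halving MTS conversion relative to DMSO controls, mean ± SD of three independent experiments.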

[4] = Selectivity index, ratio of CC50 for human Huh7.5 cells to EC50 for HCV genotype 2a infected in HuH7.5-FGR-JC1_Rluc2A cells; parameters: species or system Huh-7
[5] = system: Hepatitis C virus; assay: Antiviral activity against HCV genotype 2a infected in HuH7.5-FGR-JC1_Rluc2A cells by […]; type: functional, Hepacivirus hominis
[6] = system: Hepatitis C virus; assay: Antiviral activity against HCV genotype 1b infected in HuH7/Rep-Feo1b cells by firefly luciferase reporter gene assay; type: functional, cell-based, Hepacivirus hominis; settings: Huh-7
In short: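 Huh7 cells carrying autonomously replicating gt 1b replicon with firefly luciferase reporter; ~1×10^4 cells/well treated 48 h, 1.0% DMSO final. Primary screen at 50 μM; actives titrated over 8–12 quarter-log dilutions. Luciferase signal relative to DMSO-treated controls; EC50 from dose-response curves, mean ± SD of three independent experiments.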

[7] = Selectivity index, ratio of CC50 for human Huh7.5 cells to EC50 for HCV genotype 1b infected in HuH7/Rep-Feo1b cells; parameters: species or system Huh-7

| Compound | inhibition at 50 µM [1] | inhibition [2] | CC50 [3] | inhibition at 50 µM [2] | Ratio CC50/EC50 [4] | EC50 [5] | EC50 [6] | Ratio CC50/EC50 [7] | inhibition [1] |
| --- | --- | --- | --- | --- | --- | --- | --- | --- | --- |
| Cc1nn(Cc2ccccc2)c(C)c1CC(=O)O | 14% | inactive | > 200 µM | – | – | – | – | – | – |
| CC1CN(C(=O)c2ccccc2)c2ccccc2NC1=O (stereo unspecified) | 77% | – | > 200 µM | 21% | >14 | 14.1 µM | – | – | – |
| C=CCn1c(-c2ccccc2)cc2c1CCCC2 | 69% | – | 119 µM | 35% | 4 | 32.1 µM | – | – | – |
| CC(C)(C)OC(=O)N1CC(=O)[C@]2(C)CCN(Cc3ccccc3)[C@@H]2C1 (relative stereo) | 98% | – | 115 µM | 73% | >19 | 6 µM | 24.3 µM | 5 | – |
| Cc1ccc2[nH]c(=O)c(CN(CCc3ccccc3)C(=O)c3ccc(OCCN(C)C)cc3)cc2c1 | 61% | – | > 200 µM | 45% | >8 | 24.8 µM | – | – | – |
| Cc1ccc2[nH]c(=O)c(CN(Cc3ccccc3)C(=O)c3ccc(NC(=N)N)cc3)cc2c1 | 44% | inactive | > 200 µM | – | – | – | – | – | – |
| O=C(O)C1CCCN(S(=O)(=O)c2ccccc2)C1 (racemic) | 62% | inactive | > 200 µM | – | >7 | 28.1 µM | – | – | – |
| COC(=O)c1cc(C(=O)O)cc(-c2cc3c(n2Cc2ccccc2)CCCC3)c1 | 96% | – | 45.6 µM | 81% | >5 | 9.9 µM | 35.8 µM | >1 | – |
| Br.CC(=O)N[C@]12CCN(Cc3ccccc3)C[C@H]1[C@H](c1ccccc1)NC2 (racemic) | 73% | inactive | > 200 µM | – | >41 | 4.9 µM | – | – | – |
| CC(=O)c1cn(CC(=O)O)c2ccccc12 | 55% | inactive | > 200 µM | – | – | – | – | – | – |
| Cc1nn(Cc2ccccc2)c(C)c1C(=O)O | – | – | > 200 µM | 19% | – | – | – | – | inactive |
| O=C(O)c1cc(-c2ccncc2)nc2ccccc12 | 49% | inactive | > 200 µM | – | – | – | – | – | – |
| CC1(CO)CCN2CCCCC21 (racemic) | 25% | – | > 200 µM | 50% | – | – | – | – | – |
| C[C@@]12C[C@@H]3C(=O)Nc4ccccc4C(=O)N3[C@@H]1CCCCC2=O (racemic) | – | inactive | > 200 µM | – | – | – | – | – | inactive |
| CCn1cc(-c2ccccc2)c(C(=O)O)c1C | 36% | inactive | > 200 µM | – | – | – | – | – | – |
| Cc1ccc2[nH]c(=O)c(CN(Cc3ccc(F)cc3)C(=O)c3ccc(NC(=N)N)cc3)cc2c1 | 29% | – | > 200 µM | 54% | – | – | – | – | – |
| CC(C(N)=O)n1c(-c2ccccc2)cc2c1CCCC2 (stereo unspecified) | 83% | – | 156 µM | 50% | >10 | 15.4 µM | – | – | – |
| O=C1CC(c2nc3ccccc3[nH]2)CN1C1CCCCC1 (stereo unspecified) | 72% | – | > 200 µM | 19% | >13 | 15.6 µM | – | – | – |
| CCn1cc(C(=O)Nc2ccccc2C(N)=O)c(=O)c2cc(OC)ccc21 | 65% | – | 85.6 µM | 17% | 4 | 20.6 µM | – | – | – |

| Compound | inhibition at 50 µM [1] | inhibition [2] | CC50 [3] | inhibition at 50 µM [2] | Ratio CC50/EC50 [4] | EC50 [5] | EC50 [6] | Ratio CC50/EC50 [7] | inhibition [1] |
| --- | --- | --- | --- | --- | --- | --- | --- | --- | --- |
| c1ccc(Cn2c(-c3cccnc3)cc3c2CCCC3)cc1 | 99% | – | < 25 µM | 92% | – | – | – | – | – |
| Cc1ccc(CN(Cc2cc3cc(C)ccc3[nH]c2=O)C(=O)c2ccc(CN3CCN(C)CC3)cc2)cc1 | 99% | – | < 25 µM | 92% | – | – | – | – | – |
| CCn1cc(-c2ccccc2)c(C(N)=O)c1C | 66% | – | > 200 µM | 49% | >8 | 23.6 µM | – | – | – |
| NC(=O)Cn1c(-c2ccccc2)cc2c1CCCC2 | 48% | – | > 200 µM | 37% | – | – | – | – | – |
| C[C@@]12CC3C(=O)N4[C@H](C[C@@]5(C)C(=O)CCCC[C@@H]45)C(=O)N3[C@@H]1CCCCC2=O (mixture of isomers) | 28% | inactive | > 200 µM | – | – | – | – | – | – |
| Br.CC(=O)[C@]12CCN(Cc3ccccc3)C[C@H]1[C@H](c1ccccc1)NC2 (racemic) | 76% | inactive | > 200 µM | – | >11 | 17.4 µM | – | – | – |
| CCOC(=O)C(C)n1c(-c2ccccc2)cc2c1CCCC2 (racemic) | 95% | – | 84.3 µM | 74% | 6 | 13.7 µM | 13.2 µM | 6 | – |
| COc1cccc(C(=O)Nc2cc(C)nc3ccc(C)cc23)c1 | 99% | – | < 25 µM | 88% | – | – | – | – | – |
| CCOC(=O)[C@@H](C)N1C(=O)C(=O)c2ccccc21 | 85% | – | > 200 µM | 19% | >27 | 7.3 µM | – | – | – |
| CC(=O)N[C@@]12CCN(C(=O)OC(C)(C)C)C[C@@H]1CN(C(=O)OC(C)(C)C)C2 (racemic) | 43% | inactive | > 200 µM | – | – | – | – | – | – |
| COc1ccc(CN2CC(C)n3c(nc4cccnc43)C2=O)c(OC)c1 (racemic) | 48% | – | > 200 µM | 45% | – | – | – | – | – |
| O=C(O)C1CC(=O)N(CCc2c[nH]c3ccccc23)C1 (stereo unspecified) | 51% | – | > 200 µM | 22% | >4 | 48.5 µM | – | – | – |
| COc1ccc(NS(=O)(=O)c2ccc(CN3C(=O)c4ccccc4C3=O)cc2)cc1 | 60% | – | > 200 µM | 39% | >9 | 22.5 µM | – | – | – |
| Oc1ccccc1-c1cc2c(n1Cc1ccccc1)CCCC2 | 99% | – | 48.9 µM | 96% | 8 | 6.5 µM | 9.2 µM | 5 | – |
| O=C(O)c1nn(Cc2ccccc2)c2ccccc12 | 46% | inactive | > 200 µM | – | – | – | – | – | – |
| O=C(O)CCn1c(-c2ccccc2)cc2ccccc21 | 54% | – | – | 26% | – | – | – | – | – |
| Cc1nc2c(c(C)nn2-c2ccccc2)c(C)c1CCC(=O)O | 78% | inactive | > 200 µM | – | >17 | 11.7 µM | – | – | – |
| O=C1CC(c2nc3ccccc3[nH]2)CN1Cc1ccccc1 (stereo unspecified) | 67% | inactive | > 200 µM | – | >9 | 21.1 µM | – | – | – |
| Cc1cccc(N2CC(c3nc4ccccc4[nH]3)CC2=O)c1 (stereo unspecified) | 77% | – | > 200 µM | 21% | >12 | 17.3 µM | – | – | – |
